Common to all, as to format: functional, Mus musculus
Experiment [1] deals with P388. Nature of the experiment: Compound was evaluated for activity against P388 leukemia, at an intraperitoneal dose of 25 mg/kg. The essentials:
(§1)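 Mice bearing P388 leukemia were given the compound intraperitoneally, with activity read out as T/C (%). The full protocol is cited to earlier work.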

Experiment [2] deals with P388. In words: Compound was evaluated for activity against P388 leukemia, at an intraperitoneal dose of 50 mg/kg. The method in brief: as §1
For experiment [3], the system named is P388. Nature of the experiment: Compound was evaluated for activity against P388 leukemia, at an intraperitoneal dose of 12.5 mg/kg. The essentials:
as §1

Experiment [4] deals with P388. Nature of the experiment: Compound was evaluated for activity against P388 leukemia, at an intraperitoneal dose of 400 mg/kg. The method in brief: as §1
Experiment [5] has as its system P388. Nature of the experiment: Compound was evaluated for activity against P388 leukemia, at an intraperitoneal dose of 100 mg/kg. The method in brief:
as §1

The test system of experiment [6] is P388. In words: Compound was evaluated for activity against P388 leukemia, at an intraperitoneal dose of 200 mg/kg. The essentials:
as §1

Experiment [7] concerns P388. In words: Compound was evaluated for activity against P388 leukemia, at an intraperitoneal dose of 20 mg/kg. The essentials:
as §1

For experiment [8], the system named is P388. In words: Compound was evaluated for activity against P388 leukemia, at an intraperitoneal dose of 3.1 mg/kg. The essentials: as §1
Experiment [9] has as its system P388. Nature of the experiment: Compound was evaluated for activity against P388 leukemia, at an intraperitoneal dose of 6.3 mg/kg. The method in brief:
as §1

Experiment [10] deals with P388. In words: Compound was evaluated for activity against P388 leukemia, at an intraperitoneal dose of 5 mg/kg. The method in brief: as §1
Experiment [11] relates to P388. In words: Compound was evaluated for activity against P388 leukemia, at an intraperitoneal dose of 10 mg/kg. The method in brief:
as §1

The values below come from ChEMBL document CHEMBL1123656, “Synthesis and antitumor activity of tropolone derivatives. 4” (1987).

For `COc1ccc(C(c2ccc(C(C)C)cc(=O)c2O)c2ccc3ccccc3c2O)cc1` (configuration not stated), the T/C in the experiment with P388 [1] is on record as 125%; in the experiment with P388 [2], 108%; in the experiment on P388 [3], 105%.

Consider `COc1ccc(C(C2=C(C)C(=O)c3ccccc3C2=O)c2ccc(C(C)C)cc(=O)c2O)cc1` (configuration not stated), for which the figures for the T/C in the experiment on P388 [4], with P388 [5] and in the experiment with P388 [6] were 72%, 114% and 131%, respectively.

`COc1ccc(C(c2ccc(C(C)C)cc(=O)c2O)c2c(O)c(C(=O)O)cc3ccccc23)cc1` (configuration not stated): the T/C turned out to be 141% in the experiment with P388 [5], 106% in the experiment with P388 [7] and 0% in the experiment with P388 [6].

For `COc1ccc(C(c2cc(C(C)(C)C)ccc2O)c2ccc(C(C)C)cc(=O)c2O)cc1` (configuration not stated), the T/C is reported as 116% in the experiment with P388 [1], 116% with P388 [2] and 120% in the experiment with P388 [5].

For `COc1ccc(C(c2ccc(C(C)C)cc(=O)c2O)c2ccc3cccnc3c2O)cc1` (configuration not stated), the T/C with P388 [8] turned out to be 144%; with P388 [9] it was 151%; with P388 [3] it was 141%.

Regarding `COc1ccc(C(c2ccc(C(C)C)cc(=O)c2O)c2c(O)cc3oc(-c4ccccc4)cc(=O)c3c2O)cc1` (configuration not stated), the T/C was found to be 127% in the experiment with P388 [1], 136% with P388 [5] and 148% in the experiment with P388 [6].

`COc1ccc(C(c2cc(O)ccc2O)c2ccc(C(C)C)cc(=O)c2O)cc1` (configuration not stated): the results for the T/C with P388 [1], in the experiment with P388 [2] and in the experiment on P388 [3] were 142%, 128% and 128%, respectively.

With `COc1ccc(C(c2ccc(C(C)C)cc(=O)c2O)c2c(O)oc3ccccc3c2=O)cc1` (configuration not stated), the values for the T/C in the experiment with P388 [10], with P388 [11] and in the experiment with P388 [7] were 128%, 117% and 127%, respectively.

Consider `COc1ccc(C(C2=C(O)C(=O)c3ccccc3C2=O)c2ccc(C(C)C)cc(=O)c2O)cc1` (configuration not stated), for which the T/C in the experiment with P388 [10] was found to be 108%; in the experiment on P388 [2] it was 0%; in the experiment with P388 [7], 129%.

`CCOC(c1ccc(OC)cc1)c1ccc(C(C)C)cc(=O)c1O` (configuration not stated): in the experiment on P388 [5], the T/C is on record as 148%.

As for `COc1ccc(C(c2ccc(C(C)C)cc(=O)c2O)C2Oc3c(Cl)c(OC)cc(OC)c3C2=O)cc1` (configuration not stated), the values for the T/C in the experiment with P388 [1], in the experiment on P388 [2] and in the experiment with P388 [5] were 117%, 109% and 130%, respectively.

`COc1ccc(C(c2cc(C(C)(C)C)cc(O)c2O)c2ccc(C(C)C)cc(=O)c2O)cc1` (configuration not stated): the T/C in the experiment on P388 [1] turned out to be 127%; with P388 [2], 168%; in the experiment on P388 [3] it was 110%.

Regarding `COc1ccc(C(c2ccc(O)cc2O)c2ccc(C(C)C)cc(=O)c2O)cc1` (configuration not stated), the T/C was 98% with P388 [2], 104% in the experiment on P388 [5] and 136% in the experiment with P388 [6].
